ATG4B inhibitor – inhibitors of human ATG4B cysteine protease. Q9Y4P1. 0.51% of 340,000 active. inhibition, % at 8.33 µM. ATG4B cleavage of LC3-PLA2, NBD-HPC fluorescence, 1 h; in the data active = inhibition above about 40%
NadD block – NadD (S. aureus) enzyme inhibition; purified NadD enzyme, colorimetric absorbance read-out; inhibition, % at 20 µM; 0.78% of 360,000 active; in the data active = inhibition above about 26%
NR3A LBD binder – NR3A (human) ligand-binding domain modulation. NR3A LBD differential scanning fluorimetry, Tm shift; 0% = protein alone, 100% = glycine-bound protein. Tm shift relative to glycine control, % at 25 µM. 2.5% of 340,000 active. AID 1259313;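 active = melting temperature shift of at least 10% of the positive control shift, at one fixed dose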
SENP1 inh – SENP1 (human) catalytic domain inhibition; Q9P0U3; recombinant SENP1 catalytic domain, CyPet-SUMO1-YPet FRET cleavage; inhibition, % at 10 µM; 0.21% of 360,000 active; AID 624204;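 active = inhibition at least 30% at 10 µM, raw YFP signal under a set limit, fluorescence ratio 0.5 to 1.5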;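 also: 0% = enzyme with DMSO and 100% = no enzyme wells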
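System: Recombinant human SENP1 catalytic domain, His6-tagged | Incubation: Enzyme reaction for 50 min at room temperature, dark | Medium: Tris pH 8 with BME, BSA, NP40 and catalase | Also added: 25 nM SUMO1 FRET substrate | Compound: 10 µM single point, 0.5% DMSO | Measured by: FRET fluorescence in CFP and YFP emission channels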
UCH37 inh – inhibitors of human deubiquitinating enzyme UCH37; Q9Y5K5; inhibition, % (no concentration beside the values); 0.33% of 330,000 active; purified proteasome/UCH37, Ub-AMC cleavage fluorescence;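 active = mean inhibition over replicate wells above about 20%, limit read from the data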;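 also: 0% = compound-free wells with enzyme and 100% = wells lacking proteasome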
Target sequence (Q9Y5K5 whole entry, looked up): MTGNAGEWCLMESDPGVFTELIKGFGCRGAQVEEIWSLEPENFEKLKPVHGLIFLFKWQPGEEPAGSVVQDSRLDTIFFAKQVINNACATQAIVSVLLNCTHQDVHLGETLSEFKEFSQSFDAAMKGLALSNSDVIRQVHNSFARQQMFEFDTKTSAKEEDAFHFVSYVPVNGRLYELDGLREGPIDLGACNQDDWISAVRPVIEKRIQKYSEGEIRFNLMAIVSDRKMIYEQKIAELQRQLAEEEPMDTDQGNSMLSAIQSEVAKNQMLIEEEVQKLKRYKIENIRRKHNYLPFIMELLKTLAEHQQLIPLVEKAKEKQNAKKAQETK
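Test system – human UCH37 enzyme supplied as purified proteasome complex · Incubation – 30 min preincubation with enzyme, 25 min cleavage at room temperature · Detection – AMC fluorescence from Ub-AMC cleavage, excitation 355 nm, emission 460 nm · Benchmarks – no-proteasome wells (full inhibition) and compound-free wells (no inhibition)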
ATG4B confirm – ATG4B (human) inhibition, single-dose confirmed; shares compounds with ATG4B inhibitor; ATG4B protease fluorescent substrate cleavage assay; inhibition, % at 8.33 µM; 92% of 320 active; in the data active = inhibition above about 39%
PLA2 ctr – counter-screen for ATG4B inhibitors: human phospholipase A2 | shares compounds with ATG4B inhibitor | purified PLA2, NBD-C6-HPC fluorescence, 45 min | inhibition, % at 8.33 µM | 66% of 1,600 active | AID 588402; in the data active = inhibition above about 50%
Target sequence (P04054 whole entry, looked up): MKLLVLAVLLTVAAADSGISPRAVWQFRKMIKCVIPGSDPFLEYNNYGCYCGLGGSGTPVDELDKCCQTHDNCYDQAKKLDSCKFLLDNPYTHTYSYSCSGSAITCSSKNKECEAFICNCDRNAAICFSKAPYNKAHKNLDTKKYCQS
Starred values were filed as active, the others as inactive; x = not tested or not shown. Sampled rows, rich in hits. Any-hit rate of the full collection: about 3.6%.

SMILES	ATG4B inhibitor	NadD block	NR3A LBD binder	SENP1 inh	UCH37 inh	PLA2 ctr	others
Cc1ccccc1N(CC(=O)NN=Cc1ccc(Cl)cc1)C(=O)c1ccccc1	x	x	x	x	2.7	x
Cc1ccc(/C=C2\SC(=S)N(CCC(=O)NNC(=O)c3cccnc3)C2=O)cc1	6.5	12.8	9.9	1.6	9.3	x
COC(=O)c1cccc(NC(=S)Nc2cccc(Cl)c2C)c1	57.8*	-0.8	-5.2	-1.4	2.5	56.1*
COc1ccc(N=C2S/C(=C\c3ccc(OC(C)C(=O)O)c(OC)c3)C(=O)N2CCc2c[nH]c3ccccc23)cc1 (configuration not stated)	57.8*	19.9	2.2	2.5	6.1	64.6*
Cc1sc(-n2c(C)cc(/C=C3\SC(=S)NC3=O)c2C)c(C#N)c1C	80.8*	24.6*	-25.0	-57.0	5.3	74.3*
NC(=O)c1sc2nc3c(c(-c4ccc(Cl)cc4)c2c1N)CCCC3	48.7*	12.7	-2.8	-22.3	-88.0	66.0*
CC(CC1CC(COCC(C)C)OC1=O)=NNC(N)=S (configuration not stated)	x	x	x	x	4.1	x
Nc1nonc1-n1nnc(C(=O)NN=Cc2ccc(OCc3ccc(F)cc3)cc2)c1COc1ccccc1	x	x	x	x	-18.2	x
CCOc1ccc(C=NNc2nc(N3CCCC3)nc(N3CCCC3)n2)cc1OC	x	x	x	x	4.0	x
Cc1ccc(N2CC(O)=C(c3nc4ccccc4c(=O)[nH]3)C2=N)cc1C	45.8*	15.6	-2.0	1.1	-21.2	38.3
CN(CC(=O)Nc1ccccc1-c1ccccc1)Cc1ccccc1Cl	55.3*	5.7	-1.1	-1.5	-1.5	51.9*
Nc1nnc(Cc2ccc(Cl)cc2Cl)s1	70.7*	-1.2	-0.7	1.7	2.5	75.7*
Cc1c(Cl)cccc1NC(=S)NCC1COc2ccccc2O1 (configuration not stated)	88.4*	1.3	-0.4	1.3	0.4	89.2*
Cc1ccc2c(c1)[nH]c1c(N3CCN(Cc4ccccc4)CC3)ncnc12	61.7*	-2.3	-12.7	-3.5	-23.0	78.7*
O=Cc1ccccc1OCCCOc1cccc2cccnc12	65.1*	1.4	-1.4	0.8	4.8	75.0*
O=C(COc1ccc(Cl)cc1Cl)NN=CC1CC=CCC1 (configuration not stated)	x	x	x	x	-0.8	x
CNC(=S)NN=Cc1c(C)nn(-c2ccc(F)cc2)c1Cl	x	x	x	x	1.3	x
O=C1Nc2ccc(Cl)cc2C12Nc1ccccc1-c1nnc(SCc3ccccc3F)nc1O2 (configuration not stated)	49.5*	3.9	-8.3	3.3	5.3	63.2*
S=C(NN=Cc1cccc2ccccc12)Nc1cccc(Cl)c1	x	x	x	x	-1.1	x
CCN(CC)c1ccc(C=NOC(C)C(=O)Nc2ccc(C)cc2)cc1 (configuration not stated)	x	x	x	x	-9.9	x
CCN(Cc1ccccc1)C(=O)c1cccc(OC2CCN(C(=O)C3CC3)CC2)c1	42.9*	-0.8	-1.3	1.1	7.9	33.9
CC(C)CCn1c(=O)c2ccccc2c2ccccc2c1=O	64.2*	-1.3	-14.4	-0.8	6.3	71.0*
COc1ccc(C2c3c(-c4ccccc4O)n[nH]c3C(=O)N2CCc2ccc(OC)c(OC)c2)cc1 (configuration not stated)	17.3	15.1	-10.2	-1.0	5.1	x
C(=NN1CCN(Cc2cccc3ccccc23)CC1)c1cccs1	x	x	x	x	1.9	x
COc1cc(/C=C2\SC(=Nc3ccccc3)N(CCc3c[nH]c4ccccc34)C2=O)ccc1OC(C)C(=O)O (configuration not stated)	46.0*	19.3	-1.1	0.9	5.5	19.4	ATG4B confirm=51.0*
SMILES	ATG4B inhibitor	NadD block	NR3A LBD binder	SENP1 inh	UCH37 inh	PLA2 ctr	others
O=C(c1ccc(O)cc1)c1ccc(O)cc1O	-4.6	-3.3	1.4	-1.6	15.9	x
COc1cc(C=NN2CCCCC2)cc([N+](=O)[O-])c1O	x	x	x	x	11.2	x
Cc1ccccc1CSCC(=O)Nc1ccccc1-c1ccccc1	51.4*	-3.0	-4.0	0.3	3.9	58.9*
COc1ccc(N(CC(=O)Nc2ccccc2C(=O)O)S(=O)(=O)c2ccc(C)c([N+](=O)[O-])c2)cc1	58.8*	8.5	-16.4	-1.8	-3.6	62.2*
CC1CC(NC(=O)c2c(O)nc3ccccn3c2=O)CC(C)(C)C1 (configuration not stated)	1.2	-0.8	-2.0	1.7	x	x
Cc1ccc(NC(=O)C2CCN(S(=O)(=O)c3cc([N+](=O)[O-])ccc3Cl)CC2)nc1	-15.4	2.7	-1.1	0.3	2.8	x
Cc1ccc(C)c(NN=C2CCCNC2=O)c1	x	x	x	x	3.9	x
Nc1c(C(=O)Nc2ccccc2F)sc2nc(Cc3ccccc3)cc(C(F)(F)F)c12	66.1*	-2.2	0.7	-21.4	-41.5	-3.0
O=c1[nH]c(C2CCN(S(=O)(=O)c3ccc(S(=O)(=O)NC4CC4)cc3)CC2)nc2c1nnn2Cc1ccccc1	-10.2	17.4	4.1	1.9	0.7	x
COc1ccc(C=NNC(=S)Nc2c(C)n(C)n(-c3ccccc3)c2=O)cc1OC	x	x	x	x	12.9	x
O=C(CSCc1cccc(Cl)c1)Nc1ccccc1-c1ccccc1	47.1*	2.4	-0.8	-0.4	4.0	51.4*
Cc1ccc(C=Nn2c(-c3cccnc3)n[nH]c2=S)s1	x	x	x	x	4.2	x
CC1=C(C(=O)Nc2cccc(C(=O)NCc3ccccc3C)c2)SCCO1	54.0*	-8.9	0.1	1.8	3.9	63.9*
CCOC(=O)c1c(C)[nH]c(C(=O)COC(=O)COc2ccccc2C=O)c1C	47.4*	-0.4	-1.2	0.2	4.5	44.8	ATG4B confirm=55.7*
Cc1ccc(S(=O)(=O)N2CCN(CC(=O)NN=C/C=C/c3ccccc3)CC2)cc1	x	x	x	x	7.6	x
COc1ccc(Br)cc1CNC(=O)C1CCN(S(=O)(=O)N2CCC(C)CC2)CC1	42.1*	-1.3	2.5	0.2	-1.3	42.1	ATG4B confirm=66.7*
O=C(CCN1C(=O)S/C(=C\c2ccccc2)C1=O)Nc1ccc(O)cc1C(=O)O	9.2	-5.7	-2.6	3.0	1.9	x
COc1cccc(CNC(=S)Nc2cccc(Cl)c2C)c1	54.1*	0.1	-3.6	3.0	-0.8	65.3*
O=C(Cc1csc(N2CCOCC2)n1)NN=Cc1ccc(F)cc1	x	x	x	x	1.1	x
O=[N+]([O-])c1cc2oc3c(c2c(C=NCc2ccccc2)c1O)CCCC3	75.8*	21.6	-2.2	46.0*	6.4	23.5	ATG4B confirm=48.1*
CN(C)c1ccc(-c2nnn(Cc3ccccc3Br)n2)cc1	41.0*	0.3	2.8	1.6	-2.8	39.2	ATG4B confirm=65.9*
Cc1c(Cl)cccc1NC(=S)NCc1ccc(F)cc1	58.4*	1.5	-4.4	1.5	2.4	69.2*
Cc1ccc(-c2c3c(nc4sc(C(N)=O)c(N)c24)CCC3)cc1	55.2*	6.3	-0.1	-3.5	-1.2	58.7*
Cc1c(Cl)cccc1NC(=S)NCc1ccccc1Cl	78.7*	-8.0	-3.1	0.1	1.9	83.4*
